Results: ChEMBL document CHEMBL4715732, “4-Phenylureido/thioureido-substituted 2,2-dimethylchroman analogs of cromakalim bearing a bulky 'carbamate' moiety at the 6-position as potent inhibitors of glucose-sensitive insulin secretion” (Eur J Med Chem, 2016)
Activity calls are given as the source filed them. The rule behind the calls is not given here.

Assays:
[1] = species on record: Rattus norvegicus; assay: Activation of ATP-sensitive potassium channel in perifused Wistar rat pancreatic islets assessed as increase in 86Rb outflow at 10 uM measured up to 90 mins by scintillation counting method; settings: filed as opener, time min <=90
Summary of the method: (§1)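 Rat islets were perifused throughout in basal medium with 5.6 mM glucose and extracellular Ca2+, with or without the KATP blocker glibenclamide (10 μM). Test agent was added at 10 μM and 86Rb outflow was followed. Values are mean ± SEM of 6 individual experiments.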

[2] = (§2) Inhibition of glucose-induced insulin secretion in Wistar rat pancreatic islets incubated for 90 mins in presence of 16.7 mM glucose by radioimmunological assay; type: functional, tissue-based; settings: Pancreatic islet, 1.5 h
Summary of the method: (§3)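 Rat pancreatic islets were incubated with 16.7 mM glucose, with test concentrations added to the medium (0.1, 0.5, 1 and 10 μM). Insulin release is given as a percentage of the control (no drug, 16.7 mM glucose), as mean ± SEM with n = number of samples. IC50 is the concentration giving a 50% reduction of the secretory response to glucose.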

[3] = test system: Pancreatic islet; assay: as §2; type: functional, tissue-based; summary of the method: as §3
[4] = test system: Aorta; assay: Myorelaxant activity in aortic rings isolated from Wistar rat assessed as reduction in KCl-induced contractions measured after 60 mins in presence of 80 mM KCl by force-displacement transducer; type: functional, tissue-based
Summary of the method: (§4)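 Endothelium-free rat aorta rings were contracted with 30 mM or 80 mM K+, with 1 or 10 μM glibenclamide present for some 30 mM series. Agent was applied cumulatively. EC50 is the concentration giving 50% relaxation of the KCl-induced contraction, reported as mean ± SEM (n).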

[5] = species on record: Rattus norvegicus; assay: Ratio of EC50 for vasorelaxant activity in aortic rings isolated from Wistar rat assessed as reduction in KCl-induced contractions measured after 60 mins in presence of 80 mM KCl by force-displacement transducer to IC50 for inhibition of 16.7 mM glucose-induced insulin secretion in Wistar rat pancreatic islets incubated for 90 mins in presence of glucose by radioimmunological assay; type: functional
[6] = species on record: Rattus norvegicus; assay: Activation of ATP-sensitive potassium channel in perifused Wistar rat pancreatic islets assessed as increase in 86Rb outflow at 10 uM measured up to 90 mins in basal media containing 5.6 mM glucose and glibenclamide by scintillation counting method; settings: time min <=90; summary of the method: as §1
[7] = species on record: Rattus norvegicus; assay: Activation of ATP-sensitive potassium channel in perifused Wistar rat pancreatic islets assessed as inhibition of 45Ca outflow at 10 uM measured up to 90 mins in presence of 16.7 mM glucose and extracellular Ca2+ by scintillation counting method; settings: filed as opener, time min <=90
Summary of the method: (§5)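 Rat islets were prelabeled with 45Ca and perifused throughout with 16.7 mM glucose. Basal medium either contained extracellular Ca2+ or was Ca2+-free and enriched with 0.5 mM EGTA. Agent was added at 10 μM, and 45Ca outflow and insulin release were followed. Values are mean ± SEM of 5-6 individual experiments.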

[8] = species on record: Rattus norvegicus; assay: Activation of ATP-sensitive potassium channel in perifused Wistar rat pancreatic islets assessed as inhibition of insulin secretion at 10 uM measured up to 90 mins in presence of 16.7 mM glucose by scintillation counting method; settings: filed as opener, time min <=90; summary of the method: as §5
[9] = species on record: Rattus norvegicus; assay: Activation of ATP-sensitive potassium channel in perifused Wistar rat pancreatic islets assessed as increase in [45]Ca efflux at 10 uM measured up to 90 mins in presence of 16.7 mM glucose and absence of extracellular Ca2+ by scintillation counting method; settings: filed as opener, time min <=90; summary of the method: as §5
[10] = species on record: Rattus norvegicus; assay: Activation of ATP-sensitive potassium channel in perifused Wistar rat pancreatic islets assessed as increase in 45Ca efflux at 10 uM measured up to 90 mins in presence of 2.8 mM glucose and absence of extracellular Ca2+ by scintillation counting method; settings: filed as opener, time min <=90
Summary of the method: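 Perifused rat islets carrying 45Ca were exposed to 2.8 mM glucose in medium with or without extracellular Ca2+. Agent was added at 10 μM and 45Ca outflow was monitored.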

[11] = species on record: Rattus norvegicus; assay: Activation of ATP-sensitive potassium channel in perifused Wistar rat pancreatic islets assessed as increase in extracellular K+ concentration at 10 uM measured up to 90 mins in presence of 2.8 mM glucose and absence of extracellular Ca2+ by scintillation counting method; settings: filed as opener, time min <=90
[12] = test system: Pancreatic islet; assay: Decrease in cytosolic Ca2+ concentration during sustained phase in Wistar rat pancreatic islets at 10 uM measured up to 30 mins in presence of 2.8 to 20 mM extracellular glucose concentration by Fura-2 dye based fluorescence assay; type: functional, tissue-based; settings: time min <=30
Summary of the method: (§6)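 Single rat pancreatic islet cells were loaded with fura-2 and cytosolic Ca2+ was read as the 340:380 nm fluorescence ratio. Glucose was raised from 2.8 to 20 mM, in medium with or without external calcium. Agent (10 μM) was added afterwards, during the sustained phase.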

[13] = test system: Pancreatic islet; assay: Increase in intracellular Ca2+ concentration under deprived extracellular calcium and physiological condition in Wistar rat pancreatic islets at 10 uM measured up to 30 mins in presence of 20 mM extracellular glucose concentration by Fura-2 dye based fluorescence assay; type: functional, tissue-based; settings: time min <=30; summary of the method: as §6
[14] = test system: Pancreatic islet; assay: Increase in intracellular Ca2+ concentration under deprived extracellular calcium and physiological condition in Wistar rat pancreatic islets at 10 uM measured up to 30 mins in presence of 2.8 mM extracellular glucose concentration by Fura-2 dye based fluorescence assay; type: functional, tissue-based; settings: time min <=30
Summary of the method: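 Fura-2-loaded single rat islet cells were kept at 2.8 mM glucose in medium with or without extracellular calcium. Agent was added at 10 μM and fluorescence intensity was monitored.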

[15] = test system: Aorta; assay: Myorelaxant activity in aortic rings isolated from Wistar rat assessed as reduction in 80 mM KCl-induced contractions; type: functional, tissue-based; summary of the method: as §4
[16] = test system: Aorta; assay: Myorelaxant activity in aortic rings isolated from Wistar rat assessed as reduction in 30 mM KCl-induced contractions in presence of 1 uM KATP channel blocker glibenclamide; type: functional, tissue-based; summary of the method: as §4
[17] = test system: Aorta; assay: Myorelaxant activity in aortic rings isolated from Wistar rat assessed as reduction in 30 mM KCl-induced contractions in presence of 10 uM KATP channel blocker glibenclamide; type: functional, tissue-based; summary of the method: as §4
[18] = species on record: Rattus norvegicus; assay: Activation of ATP-sensitive potassium channel in perifused Wistar rat pancreatic islets assessed as increase in extracellular K+ concentration at 10 uM measured up to 90 mins in presence of 2.8 mM glucose and extracellular Ca2+ by scintillation counting method; settings: filed as opener, time min <=90
Summary of the method: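 Rat islets were perifused in 2.8 mM glucose with extracellular Ca2+. Extracellular K+ was raised from 5 to 50 mM, and 45Ca outflow was measured with or without agent (10 μM) present continuously. Values are mean ± SEM of 10 individual experiments.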

[19] = Residual glucose-induced insulin secretion in Wistar rat pancreatic islets at 1 uM incubated for 90 mins in presence of 16.7 mM glucose by radioimmunological assay relative to control; settings: Pancreatic islet, 1.5 h
[20] = Residual glucose-induced insulin secretion in Wistar rat pancreatic islets at 10 uM incubated for 90 mins in presence of 16.7 mM glucose by radioimmunological assay relative to control; settings: Pancreatic islet, 1.5 h
[21] = Residual 16.7 mM glucose-induced insulin secretion in Wistar rat pancreatic islets at 0.5 uM incubated for 90 mins in presence of glucose by radioimmunological assay relative to control; settings: Pancreatic islet, 1.5 h
[22] = Residual glucose-induced insulin secretion in Wistar rat pancreatic islets at 0.1 uM incubated for 90 mins in presence of 16.7 mM glucose by radioimmunological assay relative to control; settings: Pancreatic islet, 1.5 h
[23] = species on record: Rattus norvegicus; assay: Activation of ATP-sensitive potassium channel in perifused Wistar rat pancreatic islets assessed as increase in 86Rb outflow at 10 uM measured up to 90 mins by scintillation counting method; settings: filed as opener, time min <=90
[24] = species on record: Rattus norvegicus; assay: as above; settings: filed as opener, time min <=90; remark: listed apart in the source

Activity [1]: Active | IC50 [2]: 0.24 µM | EC50 ([4]; 1 h, in the assay text read “30 mM KCl” for “80 mM KCl”): 10.5 µM | Ratio [5]: 44 | Activity [6]: inactive | Activity [7]: Active | Activity [8]: Active | Activity [9]: Active | Activity [10]: Active | Activity [11]: Active | EC50 [15]: 12.2 µM | EC50 [16]: 11.6 µM | EC50 [17]: 9.4 µM | Activity [18]: Active | Activity [23]: Active | Activity [24]: Active
Structure (SMILES): CC(C)(C)OC(=O)Nc1ccc2c(c1)C(NC(=O)Nc1cccc(C#N)c1)CC(C)(C)O2 (racemic)
inhibition [3]: Dose-dependent effect | Activity [4]: Dose-dependent effect | Activity [12]: Active | Activity [13]: Active | Activity [14]: Active | residual insulin secretion at 1 µM [19]: 15.6% | residual insulin secretion at 10 µM [20]: 7.4% | residual insulin secretion at 0.5 µM [21]: 28.6% | residual insulin secretion at 0.1 µM [22]: 82%
